The source made the active and inactive calls. No cut-off for these calls is given here.
Legend:
HepG2 [1] = test: Cytotoxicity against human HepG2 cells at 100 uM after 48 hrs by MTT assay; assay type: functional, cell-based
SMMC-7721 [2] = test: Cytotoxicity against human SMMC7721 cells at 100 uM after 48 hrs by MTT assay; assay type: functional, cell-based
A549 [3] = test: Cytotoxicity against human A549 cells at 100 uM after 48 hrs by MTT assay; assay type: functional, cell-based
MCF7 [4] = test: Cytotoxicity against human MCF7 cells at 100 uM after 48 hrs by MTT assay; assay type: functional, cell-based
HepG2 [5] = test: Cytotoxicity against human HepG2 cells after 48 hrs by MTT assay; assay type: functional, cell-based; settings: HepG2, 48 h
Summary of the method: (§1)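 Cell lines: HepG2, A549 and MCF-7 from ATCC; SMMC-7721 hepatocellular carcinoma and QSG-7701 and HL-7702 normal human hepatocyte lines from the Type Culture Collection of the Chinese Academy of Sciences, Shanghai. Each line was exposed to compound and growth inhibition was scored; IC50 values reported as mean ± deviation.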

SMMC-7721 [6] = test: Cytotoxicity against human SMMC7721 cells after 48 hrs by MTT assay; assay type: functional, cell-based; settings: SMMC-7721, 48 h; summary of the method: as §1
A549 [7] = test: Cytotoxicity against human A549 cells after 48 hrs by MTT assay; assay type: functional, cell-based; settings: A549, 48 h; summary of the method: as §1
MCF7 [8] = test: Cytotoxicity against human MCF7 cells after 48 hrs by MTT assay; assay type: functional, cell-based; settings: MCF7, 48 h; summary of the method: as §1
[9] = Cytotoxicity against human QSG7701 cells after 48 hrs by MTT assay; assay type: cell-based; settings: QSG7701, 48 h; summary of the method: as §1
[10] = Cytotoxicity against human HL7702 cells after 48 hrs by MTT assay; assay type: cell-based; settings: L02, 48 h; summary of the method: as §1
HepG2 [11] = test: Induction of apoptosis in human HepG2 cells assessed as PARP cleavage after 8 hrs by Western blotting; assay type: functional, cell-based
Summary of the method: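 HepG2 cells were treated either at 5, 10 and 20 µM for 8 h, or at 4 µM for 0, 3, 6 or 12 h. PARP cleavage was then assessed.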

HepG2 [12] = test: Induction of apoptosis in human HepG2 cells assessed as caspase 3 activity at 4 uM at 12 hrs by Ac-DEVD-pNA-based colorimetric assay relative to control; assay type: functional
Summary of the method: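 HepG2 cells were treated at 4 µM for 0, 3, 6 and 12 h. Caspase-3 activity was measured colorimetrically as conversion of Ac-DEVD-pNA to p-nitroaniline, using a Biovision kit per the manufacturer's protocol. Activity was expressed as fold over control.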

HepG2 [13] = test: Induction of apoptosis in human HepG2 cells assessed as cytochrome c release from mitochondria at 4 uM after 12 hrs by immunofluorescence analysis relative to control; assay type: functional, cell-based
Summary of the method: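 HepG2 cells were treated at 4 µM for 12 h, then assessed for cytochrome c release from mitochondria.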

Compound	Activity (HepG2 [1])	Activity (SMMC-7721 [2])	Activity (A549 [3])	Activity (MCF7 [4])	IC50 (HepG2 [5])	IC50 (SMMC-7721 [6])	IC50 (A549 [7])	IC50 (MCF7 [8])	IC50 [9]	IC50 [10]	Activity (HepG2 [11])	fold change (FC) (HepG2 [12])	Activity (HepG2 [13])
C[C@@H]1[C@@H]2C(=O)O[C@@H]2C[C@]1(C)O	inactive	inactive	inactive	inactive									
C[C@@H]1[C@@H]2CC(=O)O[C@@H]2C[C@]1(C)O					5.36 µM	6.56 µM	5.88 µM	7.56 µM	16.3 µM	20.7 µM	Dose-dependent effect	6	Active

Source: ChEMBL document CHEMBL3259761, “Myrotheciumones: bicyclic cytotoxic lactones isolated from an endophytic fungus of Ajuga decumbens” (Bioorg Med Chem Lett, 2014)
